Columns and labels:
[1] = Half life of the compound in TFA at room temperature; type: physicochemical
Outline: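 SEM- and Boc-protected compounds in TFA (100 equiv) at room temperature. Deprotection was monitored and reported as the time to half-conversion (T1/2) and the time to full conversion.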

[2] = Stability of the compound in NaOH/THF at room temperature; type: physicochemical
Outline: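 SEM-protected compound in 1 M NaOH (10 equiv) in THF at room temperature. Deprotection was monitored for up to 12 h.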

[3] = Half life of the compound in TBAF/THF under reflux
[4] = Half life of the compound in NaOH/THF/MeOH at room temperature; type: physicochemical
Outline: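 Boc-protected compound in 1 M NaOH (10 equiv) in THF/MeOH at room temperature. Deprotection was followed and reported as T1/2 (half-deprotection time) and the time to complete deprotection.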

[5] = Half life of the compound in HCl/THF at room temperature; type: physicochemical
Outline: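 Boc-protected compound in 4 M HCl (10 equiv) in THF at room temperature. Deprotection was followed over time and reported as the time to half-conversion (T1/2) and the time to completion.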

[6] = target: T1, Prostaglandin E synthase (Homo sapiens, UniProt O14684); assay: Inhibition of mPGES1 (unknown origin) transfected in HEK293 cells co-expressing COX1 using arachidonic acid as substrate assessed as inhibition of PGE2 production incubated for 30 mins prior to arachidonic acid addition measured after 60 mins by HTRF assay; type: cell-based
T1 sequence (O14684 whole entry): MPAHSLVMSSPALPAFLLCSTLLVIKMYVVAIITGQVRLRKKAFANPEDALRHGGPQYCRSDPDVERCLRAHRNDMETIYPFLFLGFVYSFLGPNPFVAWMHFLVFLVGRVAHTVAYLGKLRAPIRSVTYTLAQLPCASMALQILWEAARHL
Outline: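 Enzyme source was microsomes from HEK293 cells co-transfected with mPGES-1 and COX-1, in 100 mM Tris-HCl pH 8.0 with 5 mM EDTA, 1 mM GSH, phenol and hematin. Compound was added in DMSO (final 1%) and preincubated 30 min at room temperature. Arachidonic acid in 0.1 M KOH started the reaction, which ran 60 min at room temperature. It was stopped with 1 M HCl, neutralized with 1 M NaOH, and PGE2 was quantified by HTRF.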

Compound	IC50 [6] [nM]	also measured
Cn1c(=O)c2c(nc(-c3ccccc3Cl)n2COCC[Si](C)(C)C)c2ccc(Br)cc21		half-life [1]: < 5 min; Stability [2]: Stable; half-life [3]: 30 min
Cn1c(=O)c2c(nc(-c3ccccc3Cl)n2C(=O)OC(C)(C)C)c2ccc(Br)cc21		half-life [4]: 15 min; half-life [5]: 30 min; half-life [1]: < 5 min
Nc1nc2cc(Br)ccc2c2[nH]c(-c3ccccc3Cl)nc12	1070	
CNc1nc2cc(Br)ccc2c2nc(-c3ccccc3Cl)[nH]c12	631	
CN(C)c1nc2cc(Br)ccc2c2[nH]c(-c3ccccc3Cl)nc12	387	
S=c1[nH]c2cc(Br)ccc2c2nc(-c3ccccc3Cl)[nH]c12	83	
CSc1nc2cc(Br)ccc2c2nc(-c3ccccc3Cl)[nH]c12	31	
CCSc1nc2cc(Br)ccc2c2[nH]c(-c3ccccc3Cl)nc12	59	
Cn1c(=O)c2[nH]c(-c3ccccc3Cl)nc2c2ccc(Br)cc21	85	
CCn1c(=O)c2[nH]c(-c3ccccc3Cl)nc2c2ccc(Br)cc21	106	
O=c1c2[nH]c(-c3ccccc3Cl)nc2c2ccc(Br)cc2n1Cc1ccccc1	226	
Cn1c(-c2ccccc2Cl)nc2c(=O)[nH]c3cc(Br)ccc3c21	> 10000	
Cn1c(-c2ccccc2Cl)nc2c3ccc(Br)cc3[nH]c(=O)c21	9810	
O=c1[nH]c2cc(Br)ccc2c2nc(-c3ccccc3Cl)n(Cc3ccccc3)c12	> 10000	
Cn1c(-c2ccccc2Cl)nc2c3ccc(Br)cc3n(C)c(=O)c21	> 10000	

Reference: ChEMBL document CHEMBL2346636, “Synthesis and biological evaluation of substituted imidazoquinoline derivatives as mPGES-1 inhibitors” (Bioorg Med Chem, 2013)
